In ChEMBL document CHEMBL1134233, “Synthesis of phenylglycine derivatives as potent and selective antagonists of group III metabotropic glutamate receptors” (2001):

Experiments:
[1] = Antagonist activity at Group III Metabotropic glutamate receptor in rat spinal cord in the presence of (S)AP4 at 100 uM as agonist challenge; assay type: functional
How it was run: (§1)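 Neonatal rat spinal cord, one-point assay run in triplicate. A single antagonist concentration was tested against a single agonist-evoked response, expressed as percent antagonism. The agonist was (2R,4R)-APDC for group II and (S)-AP4 for group III.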

[2] = Antagonist activity at Group III Metabotropic glutamate receptor in rat spinal cord; assay type: functional
How it was run: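 Neonatal rat spinal cord preparation. Concentration–response curves to the group III agonist (S)-AP4 were constructed with and without the antagonist, and an apparent KD was derived from the curve shift.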

[3] = Antagonist activity at Group II Metabotropic glutamate receptor in rat spinal cord in the presence of (2R,4R)APDC at 1 uM as agonist challenge; assay type: functional; how it was run: as §1
[4] = Antagonist activity at Group II Metabotropic glutamate receptor in rat spinal cord; assay type: functional
How it was run: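 Neonatal rat spinal cord preparation. Concentration–response curves to (1S,3S)-ACPD or (2R,4R)-APDC were built with and without antagonist to give an apparent K_D. For weak antagonists, a single antagonist concentration was tested against a single agonist-induced response in triplicate and reported as % antagonism.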

[5] = Antagonist activity at Group I Metabotropic glutamate receptor in rat spinal cord in the presence of (1S,3R)APCD at 1 mM as agonist challenge
[6] = Antagonist activity at Group I Metabotropic glutamate receptor in rat spinal cord; assay type: functional
[7] = Antagonist activity at Group I Metabotropic glutamate receptor in rat spinal cord; Not effective at 1 mM; assay type: functional
[8] = Antagonist activity at Group III Metabotropic glutamate receptor in rat spinal cord; Not effective at 50 uM; assay type: functional
[9] = Antagonist activity at Group III Metabotropic glutamate receptor in rat spinal cord; Not effective at 1 mM; assay type: functional

| Structure (SMILES) | KDs [2] [µM] | KDs [4] [µM] | further results |
| --- | --- | --- | --- |
| CCOP(=O)(O)c1ccc(C(C)(N)C(=O)O)cc1OC (centres undefined) |  |  | KDs [1]: 13 µM |
| Cc1cc(P(=O)(O)O)ccc1C(C)(N)C(=O)O (centres undefined) | 180 |  |  |
| COc1cc(C(C)(N)C(=O)O)ccc1P(=O)(O)O (centres undefined) |  |  | KDs [3]: 51 µM; KDs [1]: 4.8 µM |
| NC(C(=O)O)(c1ccc(P(=O)(O)O)cc1)C1CC1 (centres undefined) | 1.7 | 53 | Inhibition [5]: 70% |
| Cc1cc(C(C)(N)C(=O)O)ccc1P(=O)(O)O (centres undefined) | 5.5 |  |  |
| CC(N)(C(=O)O)c1ccc(C(=O)O)cc1 (centres undefined) | 227 | 479 | KDs [6]: 144 µM |
| CC(N)(C(=O)O)c1ccc(P(=O)(O)O)c(Cl)c1 (centres undefined) | 6.8 | 726 | KDs [7]: No effect |
| COc1cc(C(N)(C(=O)O)C2CC2)ccc1P(=O)(O)O (centres undefined) |  |  | KDs [8]: No effect |
| CC(N)(C(=O)O)c1ccc(P(=O)(O)O)cc1 (centres undefined) | 9.2 | 113 | KDs [7]: No effect |
| CC(N)(C(=O)O)c1cccc(CP(=O)(O)O)c1 (centres undefined) |  |  | KDs [9]: No effect |
